Measurements pooled from the literature.
Lines come from different studies, so protocols differ.

SMILES | assay | system | setting | measurement | result
CC[C@H](C)[C@H](NC(=O)[C@H](Cc1ccccc1)NC(=O)[C@H](Cc1ccc(O)cc1)NC(=O)[C@@H]1CCCN1C(=O)[C@@H](N)Cc1ccc(O)cc1)C(=O)N1CCC[C@H]1C(=O)N[C@@H](CC(C)C)C(=O)NCC(=O)N[C@H](CCCCN)C(=O)NCC(=O)N[C@@H](CCC(=O)O)C(=O)N[C@H](C(=O)N[C@@H](CC(N)=O)C(=O)N[C@@H](CC(C)C)[C@@H](O)CC(=O)N[C@H](C(=O)N[C@@H](C)C(=O)N[C@@H](CCC(=O)O)C(=O)N1CCC[C@@H]1C(=O)N[C@@H](CCCCNC(=O)CCC(=O)O[C@H]1CC[C@@]2(C)C(=CC[C@H]3[C@@H]4CC[C@H]([C@H](C)CCCC(C)C)[C@@]4(C)CC[C@@H]32)C1)C(N)=O)C(C)C)C(C)C | – | aqueous buffer | pH 6.5 | thermodynamic solubility | 11 µg/mL
Cc1cc(Nc2ccc(S(F)(F)(F)(F)F)cc2)n2nc(C(C)(F)F)nc2n1 | general toxicity | mouse | oral, multiple doses | MTD | > 200 mg/kg
CC(C)S(=O)(=O)c1ccc(S(=O)(=O)N2CCC[C@@H](C(=O)N3CCC(F)(F)CC3)C2)cc1 | general toxicity | mouse | oral | MTD | 10 mg/kg
CC[C@@H]1CN(C(=O)NCC(F)(F)F)C[C@@H]1c1cnc2cnc3[nH]ccc3n12 | – | beagle dog, plasma | oral, 1 mg/kg, single dose | MRT(0-inf) | 11.6 h
O=C(NCCN1CCCC1)c1cc(-c2ccc(CN3CCOCC3)cc2)nc2ccc(F)cc12 | – | male beagle dog, blood | oral, 3 mg/kg | Tmax | 4 h
CC[C@H](C)[C@H](NC(=O)[C@H](CO)NC(=O)[C@H](CCCNC(=N)N)NC(C)=O)C(=O)N[C@H]1CSSC[C@@H](C(=O)N[C@H](C(N)=O)[C@@H](C)O)NC(=O)[C@H](CCCNC(=N)N)NC(=O)[C@H](Cc2c[nH]cn2)NC(=O)[C@H](C)NC(=O)CNC(=O)[C@H](Cc2c[nH]c3ccccc23)NC(=O)[C@H](CC(=O)O)NC(=O)[C@H](CCC(N)=O)NC(=O)[C@H](Cc2cn(C)c3ccccc23)NC(=O)[C@H](C(C)C)NC1=O | absorbance | water | – | thermodynamic solubility | > 500 µM
C[C@]12CCCN1CC1=NNC(=O)c3cc(F)cc4[nH]c2c1c34 | – | male Sprague-Dawley rat, brain | intravenous, 1 mg/kg | unbound tissue/plasma ratio | 0.134
C=C1C[C@H](O)[C@H](Br)C(C)(C)[C@@]12CCC(C)=C(Cl)C2 | general toxicity | female CD-1 mouse | intraperitoneal, single dose | MTD | 65 mg/kg
CC[C@H](C)[C@H](NC(=O)[C@H](Cc1ccccc1)NC(=O)[C@H](Cc1ccc(O)cc1)NC(=O)[C@@H]1CCCN1C(=O)[C@@H](N)Cc1ccc(O)cc1)C(=O)N[C@H](CCCCN)C(=O)N[C@@H](CC(C)C)C(=O)NCC(=O)N[C@H](CCCCN)C(=O)NCC(=O)N[C@@H](CCC(=O)O)C(=O)N[C@H](C(=O)N[C@@H](CC(N)=O)C(=O)N[C@@H](CC(C)C)[C@@H](O)CC(=O)N[C@H](C(=O)N[C@@H](C)C(=O)N[C@@H](CCC(=O)O)C(=O)N1CCC[C@@H]1C(=O)N[C@@H](CCCCNC(=O)CCC(=O)O[C@H]1CC[C@@]2(C)C(=CC[C@H]3[C@@H]4CC[C@H]([C@H](C)CCCC(C)C)[C@@]4(C)CC[C@@H]32)C1)C(N)=O)C(C)C)C(C)C | – | aqueous buffer | pH 6.5 | thermodynamic solubility | 55 µg/mL
Cn1nc(C(F)(F)F)cc1-c1ccc(OCc2ccc(Cl)cc2)c(-c2cc(C(F)(F)F)cc(C(F)(F)F)c2)c1O | general toxicity | CD-1 mouse | oral | MTD | 240 mg/kg/day
CC[C@H](C)[C@H](NC(=O)[C@H](Cc1ccccc1)NC(=O)[C@H](Cc1ccc(O)cc1)NC(=O)[C@@H]1CCCN1C(=O)[C@@H](N)Cc1ccc(O)cc1)C(=O)N1CCC[C@H]1C(=O)N[C@@H](CC(C)C)C(=O)NCC(=O)NCC(=O)N[C@H](CCCCN)C(=O)N[C@@H](CCC(=O)O)C(=O)N[C@H](C(=O)N[C@@H](CC(N)=O)C(=O)N[C@@H](CC(C)C)[C@@H](O)CC(=O)N[C@H](C(=O)N[C@@H](C)C(=O)N[C@@H](CCC(=O)O)C(=O)N1CCC[C@@H]1C(=O)N[C@@H](CCCCNC(=O)CCC(=O)O[C@H]1CC[C@@]2(C)C(=CC[C@H]3[C@@H]4CC[C@H]([C@H](C)CCCC(C)C)[C@@]4(C)CC[C@@H]32)C1)C(N)=O)C(C)C)C(C)C | – | aqueous buffer | pH 6.5 | thermodynamic solubility | < 1 µg/mL
CCCC(CCC)C(=O)OCC1(CO)C/C(=C\c2ccc(C(F)(F)F)cc2)C(=O)O1 (centres unmarked) | general toxicity | nude mouse | intraperitoneal | MTD | 12 mg/kg/day
N#C[C@@]1(c2ccc3c(N)ncnn23)O[C@H](CO)[C@@H](O)[C@H]1O | – | dog, plasma | intravenous, 2 mg/kg | MRT(0-inf) | 3.93 h
CCn1c(=O)c(-c2cc(NC(=O)Nc3ccccc3)c(F)cc2Br)cc2cnc(NC)cc21 | – | beagle dog, plasma | oral, 5 mg/kg, single dose | Tmax | 2.25 h
